High-throughput results: PubChem BioAssay, Sanford-Burnham Center for Chemical Genomics
CCR6 antag: antagonists of human CCR6 receptor; CHO-K1 CCR6 PathHunter beta-arrestin, luminescence, CCL20-stimulated; inhibition, % at 20 µM; hit rate 0.49% among 340,000; AID 493098;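 active means compounds whose inhibition of the agonist-driven luminescence signal at 20 µM reaches about 50%, limit read from the data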;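 further: cells stimulated with CCL20 at 14 nM final; plate controls were DMSO with CCL20 for no effect and DMSO without agonist for full effect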
APJ antagonist: blocks the human apelin receptor APJ; P35414; hit rate 0.32% among 330,000; inhibition, % at 20 µM; CHO-K1 APJ beta-arrestin complementation, luminescence;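 active means inhibition above about 40% at 20 µM, limit read from the data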;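 further: cells challenged with 10 nM apelin-13 agonist together with compound; plate controls were apelin-13 plus DMSO wells for no effect and DMSO wells lacking apelin-13 for full effect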
Target sequence (P35414 whole entry, looked up): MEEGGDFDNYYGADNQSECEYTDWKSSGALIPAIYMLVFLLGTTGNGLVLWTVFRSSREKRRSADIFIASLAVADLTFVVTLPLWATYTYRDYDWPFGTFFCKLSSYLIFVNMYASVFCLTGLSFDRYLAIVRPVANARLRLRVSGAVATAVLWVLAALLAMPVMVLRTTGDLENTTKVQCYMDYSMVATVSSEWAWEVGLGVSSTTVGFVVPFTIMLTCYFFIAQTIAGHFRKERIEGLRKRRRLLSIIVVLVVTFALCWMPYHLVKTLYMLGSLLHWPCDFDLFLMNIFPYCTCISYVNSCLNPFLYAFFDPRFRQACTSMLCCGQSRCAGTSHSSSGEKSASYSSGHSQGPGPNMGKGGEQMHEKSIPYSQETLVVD
CXCR6 block: inhibitors of human CXCR6 receptor; O00574; CHO-K1 PathHunter CXCR6 beta-arrestin, luminescence; inhibition, % at 20 µM; hit rate 0.36% among 360,000; AID 602244; in the data active means inhibition above about 34%, passing the limit was not always enough;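 further: antagonist mode with CXCL16 agonist at 10 nM final; 0% = 10 nM CXCL16 with DMSO and 100% = unstimulated wells without agonist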
Target sequence (O00574 whole entry, looked up): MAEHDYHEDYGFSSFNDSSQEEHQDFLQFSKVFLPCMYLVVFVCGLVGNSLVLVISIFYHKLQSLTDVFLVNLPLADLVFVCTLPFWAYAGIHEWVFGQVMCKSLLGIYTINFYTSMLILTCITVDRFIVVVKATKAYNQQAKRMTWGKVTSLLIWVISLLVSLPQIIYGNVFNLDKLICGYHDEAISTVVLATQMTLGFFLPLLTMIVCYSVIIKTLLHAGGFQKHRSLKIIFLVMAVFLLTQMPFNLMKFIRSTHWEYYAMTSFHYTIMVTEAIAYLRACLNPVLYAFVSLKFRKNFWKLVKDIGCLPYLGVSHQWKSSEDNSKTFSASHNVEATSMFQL
EBI2 antag: blocks human EBI2 receptor beta-arrestin signaling; hit rate 0.81% among 360,000; EBI2 beta-arrestin recruitment, luminescence, 7a,25-OHC stimulated; AID 651636; P32249; inhibition, % at 5 µM; in the data active means inhibition above about 38%;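 further: enzyme fragment complementation signal reports receptor beta-arrestin coupling in cells; 0% = agonist plus DMSO wells and 100% = wells without agonist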
APJ agonist: agonists of human APJ apelin receptor; P35414; CHO-K1 APJ PathHunter beta-arrestin, luminescence; 0% DMSO wells, 100% apelin; activation, % at 20 µM; hit rate 0.11% among 330,000; AID 2520;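 active means activation more than six SD over the plate average, tested at 20 µM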;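 further: 0% = DMSO alone and 100% = apelin-13 at 10 nM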
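Assay system: engineered CHO-K1 APJ arrestin reporter cells; Amount: 1000 CHO-K1 reporter cells seeded per well; Dosing: one dose, 20 µM compound, 1% DMSO; Times: compound stimulation 90 min at 25 °C, detection 60 min; Measured by: luminescent beta-gal fragment complementation, chemiluminescent substrate; Read-out: APJ–arrestin association signal; Controls: DMSO vs Apelin-13 10 nM.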
The depositor's hits bear a star; nt = no result given. Rows were chosen to be rich in hits. Some 1.5% of all compounds tested hit in one or more screens of this group.

SMILES | CCR6 antag | APJ antagonist | CXCR6 block | EBI2 antag | APJ agonist
Oc1ccc(F)c2cccnc12 | 37.9 | -16.6 | 28.5 | 3.6 | -1.8
COc1ccc(-c2cc(CNc3nc(NC(C)C)nc4cc(-c5ccccc5)sc34)on2)cc1 | nt | nt | 11.6 | 27.8 | nt
Cc1ccccc1C(=O)/C(C#N)=N/Nc1c(C)n(C)n(-c2ccccc2)c1=O | 48.0 | nt | 44.8* | 6.4 | nt
CCOC1=C2CN(S(=O)(=O)c3ccc(C)cc3)[C@H](c3ccccc3)C[C@@H]2N(S(=O)(=O)c2ccc(C)cc2)[C@H](c2cccc(C)c2)C1 | nt | nt | 1.6 | -6.4 | nt
COC(=O)c1ccc(C2C(Oc3ccc(OC)cc3)C(=O)N2CCc2ccc(OC)c(OC)c2)cc1 (stereo unspecified) | 4.1 | 5.4 | 5.8 | 19.1 | -3.1
O=S(=O)(O)c1ccc2c(c1)C(C(Cl)(Cl)Cl)OC(C(Cl)(Cl)Cl)O2 (stereo unspecified) | 4.2 | nt | 2.2 | 1.0 | nt
N#CC(C#N)=C1C=CC=CN1/C(=C\c1ccco1)C(=O)c1ccc(Br)cc1 | 104.2* | nt | 102.9* | 76.7* | nt
Cc1ccc(C(=O)NC(=S)Nc2cccc3c(C)cc(C)nc23)cc1 | 50.7* | 0.6 | 19.6 | 34.1 | -0.7
CCOC(=O)C1CCCN(C(=O)c2ccc(-c3ccccc3)cc2)CC1 (stereo unspecified) | nt | nt | 2.3 | 26.6 | nt
CC(C)CN1C(=O)CSCC1(C)C(=O)NC(C)C (stereo unspecified) | nt | nt | nt | -6.1 | nt
Nc1ccc(C(=O)N/N=C\c2cc(N=Nc3cccc4ccccc34)ccc2O)cc1 | 58.9* | 31.4 | 28.2 | 10.2 | -4.7
COC(=O)c1cc(C(=O)NCC2CCCCC2)cc([N+](=O)[O-])c1 | 12.2 | 0.9 | -24.2 | -7.0 | -0.3
O=[N+]([O-])c1cc([N+](=O)[O-])c2nonc2c1Nc1ccc(O)cc1 | 51.5* | 6.9 | 27.6 | -2.2 | -0.5
O=C1c2ccccc2C(=O)c2c(/C=C/N3CCCCC3)ccnc21 | 16.4 | nt | 3.9 | -23.6 | nt
CNC(=S)N/N=C1\C(=O)c2cccc3cccc1c23 | 52.0* | 38.7 | 36.8 | 17.3 | -5.0
Cc1ccc(NC(=O)C(C)OC(=O)c2ccc(Cl)nc2)cc1S(=O)(=O)N1CCOCC1 (stereo unspecified) | 5.8 | -18.1 | 1.0 | -10.0 | -0.8
O=C(Nc1ccc(Cl)cc1)Nc1ccccc1Sc1ncc([N+](=O)[O-])s1 | 50.1* | 7.7 | 33.9 | 38.6 | -1.8
OCCN1CCN(c2ncnc3c2ncn3[C@H]2CN(Cc3ccncc3)C[C@@H](CO)O2)CC1 | nt | nt | 0.3 | 2.1 | nt
COc1ccc(S(=O)(=O)N(C)C[C@@H]2OCCCC[C@H](C)Oc3ccc(NC(=O)Nc4ccc(C(F)(F)F)cc4)cc3C(=O)N([C@H](C)CO)C[C@H]2C)cc1 | nt | nt | -15.4 | -5.5 | nt
O=c1c2ccccc2n(Cc2ccc(Cl)cc2)c(=O)n1Cc1ccco1 | 7.0 | 17.4 | 11.0 | 76.6* | -2.6
C(=N\Nc1nc2ccccc2s1)/c1ccccn1 | 76.9* | 33.9 | nt | nt | -2.3
O=[N+]([O-])c1ccc(O)c(/C=N/Nc2ccccn2)c1 | 61.0* | nt | 21.5 | 63.6* | nt
N#Cc1cc([N+](=O)[O-])c(-n2nnc3ccccc32)c([N+](=O)[O-])c1 | nt | 23.5 | 74.2* | -4.1 | 4.2
CC(=O)Nc1c(Cl)cc2c(c1Cl)C(=O)c1ccccc1-2 | 6.1 | nt | -3.1 | -1.0 | nt
CNc1cc(-c2ccc(CC#N)cc2)ncn1 | nt | nt | 7.7 | -8.8 | nt
SMILES | CCR6 antag | APJ antagonist | CXCR6 block | EBI2 antag | APJ agonist
COc1cc(N2C(=O)C=CC2=O)c(OC)cc1Cl | nt | 1.6 | 74.6* | 5.6 | -0.6
COc1ccc(S(=O)(=O)N2CCOCC2)cc1NC(=O)[C@@H]1CCCN1C(=O)c1cccs1 | 96.1* | 2.0 | 0.6 | -6.7 | -2.0
CN(C)c1ccc(C=C2SC(=S)NC2=O)cc1 | 43.0 | nt | 16.7 | 3.3 | nt
CCC(C(=O)NC1CCCC1)n1c(-c2cc3ccccc3[nH]2)nc2ccccc21 (stereo unspecified) | nt | nt | nt | 3.3 | nt
C[C@@H](C(=O)NCCc1c[nH]c2ccccc12)[C@@H]1C[C@@]1(C)[C@@H](NC(=O)OCc1ccccc1)c1ccccc1 | 5.6 | 10.2 | 3.0 | 75.3* | -3.8
Cc1cccc2c1N(CCCOc1ccc(C(C)(C)C)cc1)C(=O)C2=O | 51.5* | 21.3 | 23.7 | 3.6 | -14.0
CC(C)c1cccc(C(C)C)c1NC(=O)OC1CCCCC1 | nt | nt | 4.5 | -7.0 | nt
COc1ccc([C@H]2CC(=O)C=C(c3cc4ccccc4s3)C2)cc1 | 10.0 | 4.5 | 6.3 | 62.9* | -4.4
COc1cc(/C=C2/C(=O)N(c3ccc([N+](=O)[O-])cc3)N=C2N2CCOCC2)ccc1O | 55.2* | 32.0 | 36.9 | 5.9 | -3.1
Cc1ccc(C)c(S(=O)(=O)N2CCN(C(=O)CCc3nc4ccccc4c(=O)[nH]3)CC2)c1 | 9.8 | -4.8 | -2.7 | 3.0 | -2.8
COC(=O)c1sc(N)c(C(=O)OC)c1CSc1nc2sc3c(c2c(=O)n1C)CCC3 | 49.6 | 6.9 | 52.2* | 37.9 | -10.8
CN(C)CC1CCC/C(=C\c2ccc(OC(=O)c3ccc(Cl)cc3)cc2)C1=O (stereo unspecified) | 59.5* | nt | 12.1 | 9.7 | nt
COc1ccc(S(=O)(=O)N2CCOCC2)cc1NC(=O)C1CCCN1C(=O)c1cccs1 (stereo unspecified) | 6.8 | -11.3 | 0.7 | -11.4 | -1.5
CCOc1ccc2oc(C(=O)N3CCN(c4ccccc4OCC)CC3)c(C)c2c1 | 6.7 | 14.8 | -7.2 | 27.1 | -1.9
CCOC(=O)/C(C#N)=C/c1c(Oc2cccc(C)c2)nc2ccccn2c1=O | 5.0 | -5.0 | 5.8 | 35.5 | 0.4
CC(C)c1ccc(NC(=S)Nc2ccc3[nH]c(=O)[nH]c3c2)cc1 | 13.0 | -3.9 | 7.5 | 27.3 | 0.3
CCCCOc1ccccc1C(=O)N(Cc1ccc(C)o1)C1CCS(=O)(=O)C1 (stereo unspecified) | 3.9 | 14.3 | -3.7 | -3.6 | -6.3
CCOc1cc(/C=N/NC(=O)CN2CCOCC2)ccc1OCc1ccccc1 | 11.0 | -3.4 | -0.6 | 2.5 | 3.4
Cc1cc(C(=O)N/N=C/c2cc([N+](=O)[O-])ccc2O)c2ccccc2n1 | 3.5 | -14.6 | -1.9 | 49.3* | -2.1
C=C1CC2(OC1=O)c1ccccc1CCc1ccccc12 | 67.8* | nt | 45.1* | 30.1 | nt
CCC(=O)c1ccc(N2CCN(C(=O)c3ccc(Br)cc3)CC2)c(F)c1 | 5.2 | -15.0 | 0.1 | 56.7* | -0.1
Cn1c2ccccc2c2ccc3c(c21)C(=O)C=CC3=O | 109.2* | nt | 70.5* | -35.7 | nt
CCCNC(=O)C1(C)CCCN(Cc2cccs2)C1 (stereo unspecified) | nt | nt | -2.2 | -3.5 | nt
C[C@@H]1O[C@H](C2CCCC2)Cc2[nH]c(=S)[nH]c(=O)c21 | nt | nt | -9.4 | -1.5 | nt
CCOC(=O)N1CCN(C(=O)c2ccc(Cn3c(=S)[nH]c4cc(OCC)c(OCC)cc4c3=O)cc2)CC1 | -28.6 | -3.5 | -8.5 | -34.0 | 26.9*
O=C(CNc1ccc(C(F)(F)F)cc1)Nc1cccc(S(=O)(=O)N2CCCCC2)c1 | nt | nt | -19.5 | 12.2 | nt
O=C1Nc2ccc(Br)cc2C1=C1CCCCC1 | -4.4 | -4.5 | -2.0 | -8.8 | 1.3
O=C(N/N=C/c1cc([N+](=O)[O-])ccc1O)C12CC3CC(CC(C3)C1)C2 | 71.2* | 30.7 | 39.5 | 79.2* | -9.6
COc1ccc(NC(=O)COC(=O)CCc2nc3ccccc3c(=O)[nH]2)cc1Cl | 6.9 | -6.4 | -3.6 | 4.7 | -4.4
CCCCOCCCNC(=O)C[C@@H]1C[C@@]2(C(=O)OCC)CCC=C2N(CCC2=CCCCC2)C1=O | nt | nt | 3.6 | -9.4 | nt
